{"source": "ChEMBL document CHEMBL4177770", "about": "“Discovery of MK-6169, a Potent Pan-Genotype Hepatitis C Virus NS5A Inhibitor with Optimized Activity against Common Resistance-Associated Substitutions” (J Med Chem, 2018)", "key": {"[1]": {"tested_on": "T1, Nonstructural protein 5A (Hepatitis C virus), Q5L478 [Y93H]", "T1 sequence (whole entry)": "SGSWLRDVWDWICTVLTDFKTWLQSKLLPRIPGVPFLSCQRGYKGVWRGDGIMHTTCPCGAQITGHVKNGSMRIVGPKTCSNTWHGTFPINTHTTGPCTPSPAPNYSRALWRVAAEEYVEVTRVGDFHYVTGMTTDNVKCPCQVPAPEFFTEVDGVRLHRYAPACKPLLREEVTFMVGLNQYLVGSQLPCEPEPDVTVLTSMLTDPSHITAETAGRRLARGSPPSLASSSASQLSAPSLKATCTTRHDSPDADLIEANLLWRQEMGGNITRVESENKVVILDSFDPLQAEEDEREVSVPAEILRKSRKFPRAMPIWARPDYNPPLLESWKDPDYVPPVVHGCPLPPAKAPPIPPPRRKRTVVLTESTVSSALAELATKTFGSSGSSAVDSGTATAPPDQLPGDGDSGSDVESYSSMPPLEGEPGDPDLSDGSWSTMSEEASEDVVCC", "experiment": "Inhibition of NS5A Y93H mutant in HCV genotype 1a infected in HuH7 replicon cells assessed as decrease in viral replication after 3 days by RT-PCR method", "assay_type": "cell-based", "details": "Hepatitis C virus subtype 1a"}, "[2]": {"experiment": "Drug level in Wistar Han rat at 10 mg/kg, po measured at 24 hrs by LC/MS method", "assay_type": "ADME, organism-based", "details": "in vivo, read-out: Drug uptake", "procedure,_shortened": "(§1)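 Male Wistar Han rats, two per dosing group, dosed orally at 10 mg/kg in 10% TWEEN. Plasma was separated from collected blood by centrifugation and analysed by LC/MS.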"}, "[3]": {"experiment": "AUC in Wistar Han rat at 300 mg/kg, po by LC/MS method", "assay_type": "ADME, organism-based", "details": "in vivo", "procedure,_shortened": "(§2)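 Single rising oral dose study in fed male Wistar Han rats, dosed PO in 10% TWEEN at the indicated doses. Plasma was obtained by centrifuging the blood, and compound levels were determined by LC/MS.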"}, "[4]": {"experiment": "Tmax in Wistar Han rat at 300 mg/kg, po by LC/MS method", "assay_type": "ADME, organism-based", "details": "in vivo", "procedure,_shortened": "as §2"}, "[5]": {"experiment": "Clearance in Wistar Han rat at 2 mg/kg, iv by LC/MS method", "assay_type": "ADME, organism-based", "details": "in vivo", "procedure,_shortened": "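Male Wistar Han rats, two per group, dosed IV at 2 mg/kg in 60% PEG200. Plasma was obtained by centrifuging the blood, and compound concentrations were measured by LC/MS.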"}, "[6]": {"tested_on": "Hepatitis C virus subtype 1a", "experiment": "Resistance ratio of EC90 for NS5A R81W mutant in HCV genotype 1a infected in HuH7 replicon cells to EC90 for NS5A in HCV genotype 1a infected in HuH7 replicon cells", "assay_type": "cell-based"}, "[7]": {"experiment": "Resistance ratio of EC90 for NS5A Y93H mutant in HCV genotype 3a infected in HuH7 replicon cells to EC90 for NS5A in HCV genotype 1a infected in HuH7 replicon cells", "assay_type": "cell-based"}, "[8]": {"target": "T2, Nonstructural protein 5A (Hepatitis C virus) (UniProt Q5L478)", "T2 sequence (whole entry)": "T1 sequence (whole entry) with H93Y", "experiment": "Inhibition of NS5A R81W mutant in HCV genotype 1a infected in HuH7 replicon cells assessed as decrease in viral replication after 3 days by RT-PCR method", "assay_type": "cell-based", "details": "Hepatitis C virus subtype 1a"}, "[9]": {"experiment": "Resistance ratio of EC90 for NS5A L31I mutant in HCV genotype 1b infected in HuH7 replicon cells to EC90 for NS5A in HCV genotype 1a infected in HuH7 replicon cells", "assay_type": "cell-based"}, "[10]": {"experiment": "Resistance ratio of EC90 for NS5A F28Y mutant in HCV genotype 2a infected in HuH7 replicon cells to EC90 for NS5A in HCV genotype 1a infected in HuH7 replicon cells", "assay_type": "cell-based"}, "[11]": {"experiment": "Cmax in Wistar Han rat at 10 mg/kg, po by LC/MS method", "assay_type": "ADME, organism-based", "design": "dose 10 mg/kg, route oral", "details": "in vivo", "procedure,_shortened": "as §1"}, "[12]": {"experiment": "Resistance ratio of EC90 for NS5A A92T mutant in HCV genotype 1b infected in HuH7 replicon cells to EC90 for NS5A in HCV genotype 1a infected in HuH7 replicon cells", "assay_type": "cell-based"}, "[13]": {"target": "T2, Nonstructural protein 5A (Hepatitis C virus)", "experiment": "Inhibition of NS5A L31V mutant in HCV genotype 4a infected in HuH7 replicon cells assessed as decrease in viral replication after 3 days by RT-PCR method", "assay_type": "cell-based", "details": "Hepatitis C virus subtype 4a"}, "[14]": {"tested_on": "Nonstructural protein 5A (Hepatitis C virus), Q5L478 [UNDEFINED MUTATION]", "experiment": "Inhibition of NS5A L31M/Y93H double mutant in HCV genotype 1b infected in HuH7 replicon cells assessed as decrease in viral replication after 3 days by RT-PCR method", "assay_type": "cell-based", "details": "Hepatitis C virus subtype 1b"}, "[15]": {"target": "T2, Nonstructural protein 5A (Hepatitis C virus)", "experiment": "Inhibition of NS5A L31V mutant in HCV genotype 1b infected in HuH7 replicon cells assessed as decrease in viral replication after 3 days by RT-PCR method", "assay_type": "cell-based", "details": "Hepatitis C virus subtype 1b"}, "[16]": {"experiment": "Cmax in Beagle dog at 5 mg/kg, po by LC/MS method", "assay_type": "ADME, organism-based, Canis lupus familiaris", "design": "dose 5 mg/kg, route oral", "details": "in vivo", "procedure,_shortened": "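Beagle dogs, two animals per dosing group. Oral dose was given in 10% TWEEN. Blood was collected and spun to plasma, and plasma compound levels were measured by LC/MS.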"}, "[17]": {"target": "T2, Nonstructural protein 5A (Hepatitis C virus)", "experiment": "Inhibition of NS5A M28T mutant in HCV genotype 1a infected in HuH7 replicon cells assessed as decrease in viral replication after 3 days by RT-PCR method", "assay_type": "cell-based", "details": "Hepatitis C virus subtype 1a"}, "[18]": {"experiment": "Resistance ratio of EC90 for NS5A L31M mutant in HCV genotype 1b infected in HuH7 replicon cells to EC90 for NS5A in HCV genotype 1a infected in HuH7 replicon cells", "assay_type": "cell-based"}, "[19]": {"target": "T2, Nonstructural protein 5A (Hepatitis C virus)", "experiment": "Inhibition of NS5A L31M mutant in HCV genotype 2b infected in HuH7 replicon cells assessed as decrease in viral replication after 3 days by RT-PCR method", "assay_type": "cell-based", "details": "Hepatitis C virus subtype 2b"}, "[20]": {"tested_on": "Hepatitis C virus subtype 1a", "experiment": "Resistance ratio of EC90 for NS5A M28T mutant in HCV genotype 1a infected in HuH7 replicon cells to EC90 for NS5A in HCV genotype 1a infected in HuH7 replicon cells", "assay_type": "cell-based"}, "[21]": {"target": "T2, Nonstructural protein 5A (Hepatitis C virus)", "experiment": "Inhibition of NS5A L31V mutant in HCV genotype 3a infected in HuH7 replicon cells assessed as decrease in viral replication after 3 days by RT-PCR method", "assay_type": "cell-based", "details": "Hepatitis C virus subtype 3a"}, "[22]": {"experiment": "AUC in Wistar Han rat at 10 mg/kg, po by LC/MS method", "assay_type": "ADME, organism-based", "details": "in vivo", "procedure,_shortened": "as §1"}, "[23]": {"target": "T2, Nonstructural protein 5A (Hepatitis C virus)", "experiment": "Inhibition of NS5A A92T mutant in HCV genotype 1b infected in HuH7 replicon cells assessed as decrease in viral replication after 3 days by RT-PCR method", "assay_type": "cell-based", "details": "Hepatitis C virus subtype 1b"}}, "note": "Positions count from the first letter of the chain named."}
{"molecule": "COC(=O)N[C@H](C(=O)N1CCC[C@H]1c1ncc(-c2cc(F)c3c(c2)O[C@@H](c2ccc(C4CC4)s2)n2c-3cc3cc(-c4cnc([C@@H]5CCCN5C(=O)[C@@H](NC(=O)OC)[C@@H]5CCOC(C)(C)C5)[nH]4)ccc32)[nH]1)C(C)C", "values": [{"measurement": "EC90", "setting": "[1]", "result": 33, "unit": "pM"}, {"measurement": "concentration at 24 h", "setting": "[2]", "result": "3 to 11", "unit": "nM"}, {"measurement": "AUC", "setting": "[3]", "result": 14.7, "unit": "µM·h"}, {"measurement": "Tmax", "setting": "[4]", "result": 5, "unit": "h"}, {"measurement": "clearance", "setting": "[5]", "result": 7, "unit": "mL/min/kg"}, {"measurement": "Ratio", "setting": "[6]", "result": "< 1"}, {"measurement": "Ratio", "setting": "[7]", "result": 571}, {"measurement": "EC90", "setting": "[8]", "result": 0.32, "unit": "pM"}, {"measurement": "Ratio", "setting": "[9]", "result": 5}, {"measurement": "Ratio", "setting": "[10]", "result": 16}, {"measurement": "Cmax", "setting": "[11]", "result": "150 to 183", "unit": "nM"}, {"measurement": "Ratio", "setting": "[12]", "result": 1}, {"measurement": "EC90", "setting": "[13]", "result": 7.7, "unit": "pM"}, {"measurement": "EC90", "setting": "[14]", "result": 190, "unit": "pM"}, {"measurement": "EC90", "setting": "[15]", "result": 5.8, "unit": "pM"}, {"measurement": "Cmax", "setting": "[16]", "result": 660, "unit": "nM"}, {"measurement": "EC90", "setting": "[17]", "result": 2, "unit": "pM"}, {"measurement": "Ratio", "setting": "[18]", "result": "< 1"}, {"measurement": "EC90", "setting": "[19]", "result": 18, "unit": "pM"}, {"measurement": "Ratio", "setting": "[20]", "result": "< 1"}, {"measurement": "EC90", "setting": "[21]", "result": 3200, "unit": "pM"}, {"measurement": "AUC", "setting": "[22]", "result": "0.95 to 1.65", "unit": "µM·h"}, {"measurement": "EC90", "setting": "[23]", "result": 3.9, "unit": "pM"}]}
